Assay type in all cases: functional
For assay [1], the system named is Zea mays. The assay can be described thus: Herbicidal activity against Zea mays (maize) assessed as inhibition of root growth at 200 ug/ml relative to control. As to conditions: read-out: GI. In short, it runs like this:
(§1)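 Seedlings were grown in an illumination incubator from ten Zea mays seeds or five Triticum aestivum seeds per plate, on filter paper wetted with 2 mL of test solution at 200 mg/L. Distilled water served as blank and metazachlor as positive control. Inhibitory ratio (0–100%) was scored against distilled water.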

Assay [2] deals with Triticum aestivum. Briefly: Herbicidal activity against Triticum aestivum (wheat) assessed as inhibition of height growth at 200 ug/ml relative to control. The following applies: read-out: GI. Put shortly: as §1
Assay [3] relates to Triticum aestivum. Briefly: Herbicidal activity against Triticum aestivum (wheat) assessed as inhibition of root growth at 200 ug/ml relative to control. The following applies: read-out: GI. Put shortly:
as §1

In assay [4] the test system is Zea mays. The assay can be described thus: Herbicidal activity against Zea mays (maize) assessed as inhibition of height growth at 200 ug/ml relative to control. The following applies: read-out: GI. Put shortly:
as §1

For the next assay, the system named is Arabidopsis thaliana. The assay can be described thus: Herbicidal activity against Arabidopsis thaliana assessed as inhibition of seed germination at 200 ug/ml relative to control. Put shortly: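 Five sterilized Arabidopsis thaliana […] per well in 24-well sterile plates, each with 100 μL of test solution at 200 mg/L, grown in an illumination incubator. Distilled water served as blank and metazachlor as positive control. Inhibitory ratio (0–100%) was scored against distilled water.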

For `Cc1ccccc1C(=O)Oc1ccc(CC2NC(=S)NC2=O)cc1` (stereo not given), the inhibition of growth at 200 µg/mL in the assay on Zea mays [1] worked out at 33.5%; with Triticum aestivum [2], 5.8%; in the assay on Triticum aestivum [3], 20.7%; in the assay with Zea mays [4] it was 53.2%. Also, in the assay with Arabidopsis thaliana, the inhibition (commonly the relative decrease from the control value, in per cent) at 200 µg/mL was 60%.
On the same counts, the results for `COc1ccc(C(=O)Oc2ccc(CC3NC(=S)NC3=O)cc2)cc1OC` (stereo not given) are 64.2%, 26.1%, 43.1%, 57.9% and 50%.
For `O=C(Cc1ccccc1)Oc1ccc(CC2NC(=S)NC2=O)cc1` (stereo not given), the inhibition of growth at 200 µg/mL in the assay on Zea mays [1] was 58.1%; with Triticum aestivum [2] it was 34.9%; with Triticum aestivum [3] it was 42.1%; in the assay with Zea mays [4], 53.9%. The inhibition at 200 µg/mL with Arabidopsis thaliana stood at 20%.
For `O=C(COc1ccc(Cl)cc1Cl)Oc1ccc(CC2NC(=S)NC2=O)cc1` (stereo not given), the inhibition of growth at 200 µg/mL came out at 74.9% with Zea mays [1], 97.8% in the assay with Triticum aestivum [2], 99.6% with Triticum aestivum [3] and 65.5% in the assay with Zea mays [4]. Further, in the assay on Arabidopsis thaliana, the inhibition at 200 µg/mL worked out at 50%.
On the same counts, the results for `COc1ccccc1C(=O)Oc1ccc(CC2NC(=S)NC2=O)cc1` (stereo not given) are -29%, 81.3%, 79.1%, -26.2% and 50%.
For `O=C(COc1ccc(Cl)cc1)Oc1ccc(CC2NC(=S)NC2=O)cc1` (stereo not given) the same measures were 59.4%, 95.2%, 99.6%, 16.4% and 40%.
On the same counts, the results for `COc1cc(C(=O)Oc2ccc(CC3NC(=S)NC3=O)cc2)cc(OC)c1OC` (stereo not given) are 19.9%, 42.3%, 59.7%, 22.1% and 10%.
As to `O=C(Oc1ccc(CC2NC(=S)NC2=O)cc1)c1ccc(-c2ccccc2)cc1` (stereo not given), the inhibition of growth at 200 µg/mL in the assay with Zea mays [1] is 48.7%; in the assay on Triticum aestivum [2], 20.9%; in the assay with Triticum aestivum [3] it was 3.2%; in the assay with Zea mays [4], 42.4%. Besides, the inhibition at 200 µg/mL in the assay with Arabidopsis thaliana worked out at 5%.
Consider `CC(C)(C)c1ccc(C(=O)Oc2ccc(CC3NC(=S)NC3=O)cc2)cc1` (stereo not given), for which the inhibition of growth at 200 µg/mL in the assay with Zea mays [1] was 22.5%; with Triticum aestivum [2], 55.5%; in the assay with Triticum aestivum [3] it was 25.9%; with Zea mays [4], 30.9%. For the same compound, in the assay on Arabidopsis thaliana, the inhibition at 200 µg/mL amounted to 10%.
In the case of `O=C(Oc1ccc(CC2NC(=S)NC2=O)cc1)c1cc([N+](=O)[O-])cc([N+](=O)[O-])c1` (stereo not given), the inhibition of growth at 200 µg/mL was 71% in the assay with Zea mays [1], 86.2% in the assay with Triticum aestivum [2], 18.8% in the assay on Triticum aestivum [3] and 27.8% with Zea mays [4]. The inhibition at 200 µg/mL in the assay on Arabidopsis thaliana worked out at 5%.
As for `O=C(Oc1ccc(CC2NC(=S)NC2=O)cc1)c1cccs1` (stereo not given), the inhibition of growth at 200 µg/mL is -24.7% with Zea mays [1], -1.2% in the assay on Triticum aestivum [2], 15.5% in the assay on Triticum aestivum [3] and 11.6% in the assay on Zea mays [4]. For the same compound, the inhibition at 200 µg/mL in the assay on Arabidopsis thaliana amounted to 20%.
On the same counts, the results for `O=C(/C=C/c1ccccc1)Oc1ccc(CC2NC(=S)NC2=O)cc1` (stereo not given) are 77.9%, 33.8%, 2.5%, 52.7% and 10%.
On the same counts, the results for `O=C(Cc1cc(C(F)(F)F)cc(C(F)(F)F)c1)Oc1ccc(CC2NC(=S)NC2=O)cc1` (stereo not given) are 71.5%, 65.5%, 32.7%, 45.5% and 5%.
For the compound `O=C(Cc1ccc(F)cc1)Oc1ccc(CC2NC(=S)NC2=O)cc1` (stereo not given), the inhibition of growth at 200 µg/mL was 77.3% in the assay with Zea mays [1], 50.2% with Triticum aestivum [2], 86.6% in the assay on Triticum aestivum [3] and 70.1% in the assay on Zea mays [4]. Also, the inhibition at 200 µg/mL with Arabidopsis thaliana was determined as 20%.
On the same counts, the results for `O=C(Oc1ccc(CC2NC(=S)NC2=O)cc1)c1ccco1` (stereo not given) are 60.7%, 27.5%, 30.3%, 72.8% and 40%.
On the same counts, the results for `O=C(Oc1ccc(CC2NC(=S)NC2=O)cc1)c1ccccc1` (stereo not given) are 44.5%, -11.1%, 16.2%, 26.6% and 10%.
Take `O=C(Oc1ccc(CC2NC(=S)NC2=O)cc1)c1cccc([N+](=O)[O-])c1` (stereo not given): the inhibition of growth at 200 µg/mL in the assay on Zea mays [1] is -16.3%; in the assay on Triticum aestivum [2], 20.6%; with Triticum aestivum [3], 16.3%; in the assay on Zea mays [4], 3.9%. Besides, in the assay with Arabidopsis thaliana, the inhibition at 200 µg/mL was 20%.
Regarding `O=C(Oc1ccc(CC2NC(=S)NC2=O)cc1)c1ccccc1F` (stereo not given), the inhibition of growth at 200 µg/mL is -30.2% in the assay with Zea mays [1], 48.4% in the assay on Triticum aestivum [2], 57.9% with Triticum aestivum [3] and -19.4% with Zea mays [4]. Also, in the assay on Arabidopsis thaliana, the inhibition at 200 µg/mL was determined as 30%.
On to `COc1ccc(C(=O)Oc2ccc(CC3NC(=S)NC3=O)cc2)c(OC)c1` (stereo not given), for which the inhibition of growth at 200 µg/mL with Zea mays [1] is -11.6%; in the assay with Triticum aestivum [2] it was -2.9%; with Triticum aestivum [3] it was 10.7%; in the assay with Zea mays [4], 19.6%. In the assay on Arabidopsis thaliana, the inhibition at 200 µg/mL worked out at 20%.
For `COc1cccc(C(=O)Oc2ccc(CC3NC(=S)NC3=O)cc2)c1OC` (stereo not given) the same measures were 11.2%, -10.9%, 20.9%, 6.7% and 20%.
For `O=C(Oc1ccc(CC2NC(=S)NC2=O)cc1)c1ccccc1Cl` (stereo not given) the same measures were 5.9%, 24.7%, 53.4%, 53.4% and 30%.
Take `O=C(Oc1ccc(CC2NC(=S)NC2=O)cc1)c1ccccc1[N+](=O)[O-]` (stereo not given): the inhibition of growth at 200 µg/mL is 7.6% with Zea mays [1], 3.7% in the assay with Triticum aestivum [2], 10.6% with Triticum aestivum [3] and 63.6% with Zea mays [4]. The inhibition at 200 µg/mL in the assay on Arabidopsis thaliana was 40%.
On the same counts, the results for `O=C(Oc1ccc(CC2NC(=S)NC2=O)cc1)c1cccc(Cl)c1` (stereo not given) are 22.1%, 8.8%, 47.5%, 41.7% and 70%.
On the same counts, the results for `O=C(Oc1ccc(CC2NC(=S)NC2=O)cc1)c1ccc(Br)cc1` (stereo not given) are 22%, 5.2%, -48%, 14.7% and 60%.
With `O=C(Oc1ccc(CC2NC(=S)NC2=O)cc1)c1ccc(Cl)cc1` (stereo not given), the inhibition of growth at 200 µg/mL in the assay with Zea mays [1] was 8.6%; in the assay on Triticum aestivum [2], -12.9%; in the assay on Triticum aestivum [3], -13.6%; with Zea mays [4], 23.5%. For the same compound, the inhibition at 200 µg/mL in the assay with Arabidopsis thaliana was 40%.
On the same counts, the results for `O=C(Oc1ccc(CC2NC(=S)NC2=O)cc1)c1ccc(Cl)c(Cl)c1` (stereo not given) are 24.1%, -15.8%, 7%, 36.7% and 40%.
On the same counts, the results for `O=C(Oc1ccc(CC2NC(=S)NC2=O)cc1)c1ccc(Cl)c([N+](=O)[O-])c1` (stereo not given) are 44.2%, -3.7%, 2.6%, 54.4% and 50%.
On to `Cc1cccc(C(=O)Oc2ccc(CC3NC(=S)NC3=O)cc2)c1` (stereo not given), for which the inhibition of growth at 200 µg/mL in the assay with Zea mays [1] is 61.3%; in the assay with Triticum aestivum [2], -14.8%; in the assay on Triticum aestivum [3] it was 12.7%; with Zea mays [4], 62.8%. For the same compound, the inhibition at 200 µg/mL with Arabidopsis thaliana was 50%.
Turning to `COc1ccc(C(=O)Oc2ccc(CC3NC(=S)NC3=O)cc2)cc1` (stereo not given), the inhibition of growth at 200 µg/mL in the assay on Zea mays [1] is 17.8%; in the assay on Triticum aestivum [2], 25.1%; in the assay with Triticum aestivum [3] it was 32.2%; in the assay with Zea mays [4] it was 33.5%. The inhibition at 200 µg/mL in the assay on Arabidopsis thaliana was 30%.
On the same counts, the results for `Cc1ccc(C(=O)Oc2ccc(CC3NC(=S)NC3=O)cc2)cc1` (stereo not given) are 38.7%, 1.27%, 16.8%, 27.9% and 60%.

The values are drawn from ChEMBL document CHEMBL3046718, “Synthesis and herbicidal activity of 5-(4-hydroxybenzyl)-2-thioxoimidazolidin-4-one esters” (2011).
